Series [1] is described as follows: Lipophilicity, log P of the compound. The following applies: octanol/water. Format: physicochemical. The essentials: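 Computed log P from the ClogP program. The values in parentheses beside them are measured log P taken from literature sources, not measured in this work.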
Series [2] in a line: Inhibition of rabbit carboxylesterase. More on the design: species or system Oryctolagus cuniculus.
A short description of series [3]: Inhibition of human intestinal carboxylesterase after 5 mins.
Series [4] concerns the target T1, Liver carboxylesterase 1 (Homo sapiens, UniProt P23141).
T1 sequence (P23141 whole entry): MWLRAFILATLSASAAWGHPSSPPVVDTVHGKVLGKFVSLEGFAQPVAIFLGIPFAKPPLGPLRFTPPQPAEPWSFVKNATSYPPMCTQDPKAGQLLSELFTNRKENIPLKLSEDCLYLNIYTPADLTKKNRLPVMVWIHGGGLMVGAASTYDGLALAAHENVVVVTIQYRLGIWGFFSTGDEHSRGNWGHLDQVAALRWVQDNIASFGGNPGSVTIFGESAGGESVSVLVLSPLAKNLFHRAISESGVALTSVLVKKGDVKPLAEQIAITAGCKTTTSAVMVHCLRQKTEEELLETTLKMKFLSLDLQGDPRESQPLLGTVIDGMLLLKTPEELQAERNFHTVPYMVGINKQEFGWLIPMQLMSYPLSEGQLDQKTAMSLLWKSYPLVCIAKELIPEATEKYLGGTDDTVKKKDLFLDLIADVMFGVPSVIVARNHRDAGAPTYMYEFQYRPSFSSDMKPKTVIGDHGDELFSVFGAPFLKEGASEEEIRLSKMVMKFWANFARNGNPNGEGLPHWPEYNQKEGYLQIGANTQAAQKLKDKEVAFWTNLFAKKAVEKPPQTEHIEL
Description: Inhibition of human carboxylesterase 1 after 5 mins.

Series [5] in a line: Inhibition of rabbit carboxylesterase after 5 mins. More on the design: species or system Oryctolagus cuniculus.
Series [6] in a line: Inhibition of human intestinal carboxylesterase after 24 hrs.
Series [7] addresses T1, Liver carboxylesterase 1. Nature of the series: Inhibition of human carboxylesterase 1 after 24 hrs.
Series [8] in a line: Inhibition of rabbit carboxylesterase after 24 hrs. More on the design: species or system Oryctolagus cuniculus.

The logP is a log measure of how a compound divides between an organic and an aqueous phase. In the case of `CC(=O)Oc1ccc2c(C)cc(=O)oc2c1`, the logP in series [1] (read-out: logP) came out at 2.11.

One may read the pKi as the Ki on a negative log10 scale, so that one unit is a factor of ten. Low values mean a large Ki, high ones a small Ki. The compound `O=C(C(=O)c1ccc2ccccc2c1)c1ccc2ccccc2c1` yielded a pKi in series [2] of 8.98. Moreover, the logP in series [1] (read-out: logP) is 5.73.

For `COc1ccc(C(=O)C(=O)c2ccc(OC)cc2)cc1`, in series [2], the negative-log Ki (pKi) is reported as 6.24. In addition, in series [1] (read-out: logP), the logP came to 3.61.

For `O=C(C(=O)c1ccc(Br)c([N+](=O)[O-])c1)c1ccc(Br)c([N+](=O)[O-])c1`, the pKi in series [2] worked out at 8.06. Further, the logP in series [1] (read-out: logP) is -1.38.

In series [2], `O=C(C(=O)c1cccc([N+](=O)[O-])c1)c1cccc([N+](=O)[O-])c1` gave a pKi of 6.57. Further, in series [1] (read-out: logP), the logP is -3.2.

`COc1ccc(C(=O)C(=O)c2ccccc2Cl)cc1OC` came in with a pKi in series [2] of 7.44. For the same compound, in series [1] (read-out: logP), the log partition coefficient (logP) amounted to 4.04.

In series [2], `Cc1ccc(C(=O)C(=O)c2ccccc2)cc1[N+](=O)[O-]` registered a pKi of 7.92. For the same compound, the lipophilicity (logP) in series [1] (read-out: logP) stood at 0.59.

In turn, `O=C(C(=O)c1ccc(Cl)cc1)c1ccc(Cl)cc1` returned a pKi in series [2] of 8.02. The logP in series [1] (read-out: logP) was found to be 4.9.

`O=C(C(=O)c1ccc(Cl)cc1)c1ccccc1` displayed a pKi in series [2] of 7.62. For the same compound, the lipophilicity (logP) in series [1] (read-out: logP) is 4.17.

Consider `O=C(C(=O)c1ccc(CBr)cc1)c1ccccc1`, for which the pKi in series [2] is on record as 7.82. In series [1] (read-out: logP), the logP amounted to 4.16.

In the case of `Cc1ccc(C(=O)C(=O)c2ccc(Cl)cc2)cc1`, the pKi in series [2] is 7.79. For the same compound, the logP in series [1] (read-out: logP) worked out at 4.67.

`COc1ccc(C(=O)C(=O)c2ccccc2)cc1` returned a pKi in series [2] of 6.7. Also, the log partition coefficient (logP) in series [1] (read-out: logP) was found to be 3.6.

Consider `O=C(C(=O)c1ccc([N+](=O)[O-])cc1)c1ccccc1`, for which the pKi in series [2] is recorded as 7.66. Besides, in series [1] (read-out: logP), the logP came out at 0.09.

The compound `O=C(C(=O)c1ccc(Br)s1)c1ccc(Br)s1` returned a pKi in series [2] of 8.15. Besides, the logP in series [1] (read-out: logP) is 4.61.

For the compound `Cc1ccc(C(=O)C(=O)c2ccc(C)cc2)cc1`, the pKi in series [2] amounted to 7.3. The logP in series [1] (read-out: logP) was determined as 4.38.

With `Cc1ccc(C(=O)C(=O)c2ccccc2)cc1C`, the pKi in series [2] was 6.97. Also, the logP in series [1] (read-out: logP) was found to be 4.33.

In turn, `O=C(C(=O)c1c(Cl)c(Cl)c(Cl)c(Cl)c1Cl)c1c(F)c(F)c(F)c(F)c1F` came in with a pKi in series [2] of 6.08. Moreover, the logP in series [1] (read-out: logP) was 7.2.

`O=C(C(=O)c1ccc(C(=O)C(=O)c2ccccc2)cc1)c1ccccc1`: in series [2], the pKi stood at 8.21. Also, the logP in series [1] (read-out: logP) was found to be 4.89.

Consider `O=C(C(=O)c1ccccc1Cl)c1ccccc1Cl`, for which the pKi in series [2] was determined as 6.66. Also, the log partition coefficient (logP) in series [1] (read-out: logP) was found to be 4.9.

`O=C(C(=O)c1ccc([N+](=O)[O-])cc1[N+](=O)[O-])c1ccccc1` gave a pKi in series [2] of 6.28. For the same compound, in series [1] (read-out: logP), the logP is -3.2.

As to `O=C(O)c1ccc(C(=O)C(=O)c2ccccc2)cc1`, the pKi in series [2] was 7.19. The logP in series [1] (read-out: logP) is 3.39.

In turn, `Cc1ccc(C(=O)C(=O)c2ccccc2)cc1` showed a pKi in series [2] of 6.92. For the same compound, the logP in series [1] (read-out: logP) was 3.88.

For `O=C(C(=O)c1ccccn1)c1ccccn1`, the pKi in series [2] came to 6.32. The logP in series [1] (read-out: logP) came out at 0.9.

Broadly, the Ki is the dissociation constant of the complex between target and ligand, obtained from inhibition or displacement. A higher Ki goes with a looser hold on the target. With `CCCCSCC(=O)C(F)(F)F`, the pKi in series [3] was 5.77; in series [5] it was 6.38; in series [6] it was 7.78; in series [8] it was 8.11. For the same compound, the Ki in series [4] was 794 nM; in series [7] it was 5.37 nM.

On to `COc1cccc(C(=O)C(=O)c2cccc(OC)c2)c1`, for which the pKi in series [2] amounted to 7.14. The log partition coefficient (logP) in series [1] (read-out: logP) stood at 3.61.

As to `CCCCCCSCC(=O)C(F)(F)F`, the pKi in series [3] is recorded as 6.25; in series [5] it was 6.6; in series [6], 8.19; in series [8], 8. The Ki in series [4] was 331 nM; in series [7], 5.25 nM.

As for `CCCCCCOCC(O)(O)C(F)(F)F`, the pKi turned out to be 5.04 in series [3], 5.57 in series [5], 8.92 in series [6] and 8.77 in series [8]. The Ki was 3310 nM in series [4] and 1 nM in series [7].

As to `CCCCCCS(=O)(=O)CC(O)(O)C(F)(F)F`, the pKi is listed as 4.56 in series [3], 4.82 in series [5], 8.43 in series [6] and 7.46 in series [8]. The inhibition constant (Ki) was 9770 nM in series [4] and 0.708 nM in series [7].

On to `CC(=O)Oc1ccccc1[N+](=O)[O-]`, for which the log partition coefficient (logP) in series [1] (read-out: logP) came to 1.5.

Turning to `CCCCCCCC[S+]([O-])CC(O)(O)C(F)(F)F` (stereo unspecified), the pKi in series [3] came out at 5.62; in series [5], 5.31; in series [6], 9.3; in series [8], 8.19. For the same compound, the Ki in series [4] is 14800 nM; in series [7] it was 0.603 nM.

Consider `CCCCCCCCS(=O)(=O)CC(O)(O)C(F)(F)F`, for which the pKi in series [3] is listed as 5.33; in series [5], 5.32; in series [6] it was 8.24; in series [8], 7.43. Further, the Ki was 1510 nM in series [4] and 0.603 nM in series [7].

On to `CCCCCC[S+]([O-])CC(O)(O)C(F)(F)F` (stereo unspecified), for which the pKi worked out at 4.17 in series [3], 4.64 in series [5], 9.3 in series [6] and 7.66 in series [8]. Also, the figures for the Ki in series [4] and in series [7] were 79400 nM and 3.31 nM, respectively.

On to `O=C(CSCCc1ccccc1)C(F)(F)F`, for which the negative logarithm of the Ki (pKi) turned out to be 6.12 in series [3], 6.39 in series [5], 8.32 in series [6] and 8.26 in series [8]. The figures for the Ki in series [4] and in series [7] were 120 nM and 6.46 nM, respectively.

On to `COc1cc(Br)ccc1C(=O)C(=O)c1ccc(Br)cc1OC`, for which, in series [2], the pKi was 7.27. Besides, the logP in series [1] (read-out: logP) was 4.68.

Regarding `OC(O)(CSCCc1ccccc1)C(F)(F)F`, the pKi came out at 4.29 in series [3], 4.87 in series [5], 6.93 in series [6] and 6.97 in series [8]. Further, the results for the Ki in series [4] and in series [7] were 13800 nM and 6.03 nM, respectively.

In the case of `CCCCCCCCCCC(=O)C(F)(F)F`, the pKi is listed as 7.66 in series [3], 6.85 in series [5], 5.69 in series [6] and 5.49 in series [8]. Also, the Ki in series [4] was 151 nM; in series [7], 2.29 nM.

`CCCCCCCCSCC(=O)C(F)(F)F`: the pKi in series [3] came to 6.66; in series [5], 6.82; in series [6], 8.46; in series [8], 8.11. Moreover, the Ki in series [4] is 191 nM; in series [7], 4.17 nM.

On to `CC(=O)Oc1ccccc1C(=O)O` [ASPIRIN], for which the logP in series [1] (read-out: logP) came out at 1.02.

In the case of `COC(=O)[C@H]1[C@@H](OC(=O)c2ccccc2)C[C@@H]2CC[C@H]1N2C` [COCAINE], the logP in series [1] (read-out: logP) was 2.57.

Consider `CC(=O)Oc1ccc2c3c1O[C@H]1[C@@H](OC(C)=O)C=C[C@H]4[C@@H](C2)N(C)CC[C@@]341` [DIACETYLMORPHINE], for which the logP in series [1] (read-out: logP) turned out to be 1.5.

Turning to `CC[C@H](C)C(=O)O[C@H]1C[C@@H](C)C=C2C=C[C@H](C)[C@H](CC[C@@H]3C[C@@H](O)CC(=O)O3)[C@H]21` [LOVASTATIN], the logP in series [1] (read-out: logP) was determined as 4.3.

As to `CC1(C)C(C=C(Cl)Cl)C1C(=O)OCc1cccc(Oc2ccccc2)c1` (stereo unspecified) [PERMETHRIN], the logP in series [1] is on record as 7.38.

These data come from ChEMBL document CHEMBL1139338, “Comparison of benzil and trifluoromethyl ketone (TFK)-mediated carboxylesterase inhibition using classical and 3D-quantitative structure-activity relationship analysis” (Bioorg Med Chem, 2009).
